What was measured:
[1] = Half life in rat at 1 mg/kg, iv and 2 mg/kg, po; format: ADME, organism-based; details: in vivo
Xaa-Pro aminopeptidase 1 = Xaa-Pro aminopeptidase 1 (Homo sapiens, UniProt Q9NQW7); assay: Inhibition of amino peptidase P
Dipeptidyl peptidase 4 [2] = molecular target: Dipeptidyl peptidase 4 (Homo sapiens, UniProt P27487)
[3] = Cmax in dog at 2 mg/kg, po; format: ADME, organism-based, Canis lupus familiaris; set-up: dose 2 mg/kg, route oral; details: in vivo
Prolyl endopeptidase FAP = molecular target: T1, Prolyl endopeptidase FAP (Homo sapiens, UniProt Q12884); assay: Inhibition of FAP
T1 sequence (Q12884 whole entry): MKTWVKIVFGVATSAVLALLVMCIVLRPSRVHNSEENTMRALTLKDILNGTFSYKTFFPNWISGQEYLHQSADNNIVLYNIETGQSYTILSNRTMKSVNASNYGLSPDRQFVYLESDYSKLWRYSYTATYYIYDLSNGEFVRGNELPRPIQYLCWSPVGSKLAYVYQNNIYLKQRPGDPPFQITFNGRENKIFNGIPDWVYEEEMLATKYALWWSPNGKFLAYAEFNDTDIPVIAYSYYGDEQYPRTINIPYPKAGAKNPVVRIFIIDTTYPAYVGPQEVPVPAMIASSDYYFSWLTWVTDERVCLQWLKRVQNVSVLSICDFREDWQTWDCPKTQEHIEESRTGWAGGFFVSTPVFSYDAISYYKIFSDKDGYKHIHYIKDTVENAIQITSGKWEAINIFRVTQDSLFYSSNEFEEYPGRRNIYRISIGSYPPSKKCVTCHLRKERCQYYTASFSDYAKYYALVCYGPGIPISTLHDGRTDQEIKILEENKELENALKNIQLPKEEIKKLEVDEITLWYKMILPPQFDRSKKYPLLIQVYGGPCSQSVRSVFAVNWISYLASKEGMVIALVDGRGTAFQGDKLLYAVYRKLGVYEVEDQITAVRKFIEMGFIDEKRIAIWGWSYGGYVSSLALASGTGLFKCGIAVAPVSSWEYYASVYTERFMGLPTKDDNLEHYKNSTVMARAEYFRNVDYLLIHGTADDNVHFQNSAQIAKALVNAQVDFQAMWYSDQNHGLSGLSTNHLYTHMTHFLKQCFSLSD

Mus musculus [4] = assay: Reduction of dextrose induced blood glucose excursion in mouse at 1 mg/kg; format: functional; set-up: scale not given: the % may be the effect or the level left
Summary of the method: (§1)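 Lean mice received a single oral dose of the compound 60 min before an oral dextrose challenge (5 g/kg) in an oral glucose tolerance test. The read-out was the reduction of the dextrose-induced blood glucose excursion. Data are mean ± SEM, n = 7 per group.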

Dipeptidyl peptidase 9 = Dipeptidyl peptidase 9 (Homo sapiens, UniProt Q86TI2); assay: Inhibition of DPP9
Dipeptidyl peptidase 9, sequence (Q86TI2 whole entry): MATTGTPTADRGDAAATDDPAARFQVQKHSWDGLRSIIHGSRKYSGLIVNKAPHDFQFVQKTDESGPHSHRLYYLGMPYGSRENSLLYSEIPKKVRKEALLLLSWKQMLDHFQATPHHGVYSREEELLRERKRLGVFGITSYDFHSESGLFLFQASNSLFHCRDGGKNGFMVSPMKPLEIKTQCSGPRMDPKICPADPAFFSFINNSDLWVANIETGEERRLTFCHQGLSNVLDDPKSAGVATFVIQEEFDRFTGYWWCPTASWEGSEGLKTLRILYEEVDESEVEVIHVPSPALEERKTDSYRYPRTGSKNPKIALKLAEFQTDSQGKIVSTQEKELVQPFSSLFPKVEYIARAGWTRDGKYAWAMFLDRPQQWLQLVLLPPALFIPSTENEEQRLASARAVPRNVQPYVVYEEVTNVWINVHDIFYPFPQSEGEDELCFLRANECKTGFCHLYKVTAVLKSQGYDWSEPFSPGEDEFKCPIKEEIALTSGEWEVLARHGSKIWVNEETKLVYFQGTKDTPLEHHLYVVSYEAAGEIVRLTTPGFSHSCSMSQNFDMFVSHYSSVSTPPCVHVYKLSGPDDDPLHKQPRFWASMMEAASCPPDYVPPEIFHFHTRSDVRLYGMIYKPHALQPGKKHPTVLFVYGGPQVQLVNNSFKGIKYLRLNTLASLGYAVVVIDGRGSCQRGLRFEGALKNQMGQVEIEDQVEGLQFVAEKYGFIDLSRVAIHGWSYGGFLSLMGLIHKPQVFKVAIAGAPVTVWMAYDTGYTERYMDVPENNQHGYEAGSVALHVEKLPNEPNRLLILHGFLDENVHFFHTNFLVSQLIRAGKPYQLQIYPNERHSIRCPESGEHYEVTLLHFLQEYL

Dipeptidyl peptidase 4 [5] = molecular target: Dipeptidyl peptidase 4 (Mus musculus, UniProt P28843); assay: Inhibition of mouse DPP4
Dipeptidyl peptidase 4 (Mus musculus, UniProt P28843), sequence (P28843 whole entry): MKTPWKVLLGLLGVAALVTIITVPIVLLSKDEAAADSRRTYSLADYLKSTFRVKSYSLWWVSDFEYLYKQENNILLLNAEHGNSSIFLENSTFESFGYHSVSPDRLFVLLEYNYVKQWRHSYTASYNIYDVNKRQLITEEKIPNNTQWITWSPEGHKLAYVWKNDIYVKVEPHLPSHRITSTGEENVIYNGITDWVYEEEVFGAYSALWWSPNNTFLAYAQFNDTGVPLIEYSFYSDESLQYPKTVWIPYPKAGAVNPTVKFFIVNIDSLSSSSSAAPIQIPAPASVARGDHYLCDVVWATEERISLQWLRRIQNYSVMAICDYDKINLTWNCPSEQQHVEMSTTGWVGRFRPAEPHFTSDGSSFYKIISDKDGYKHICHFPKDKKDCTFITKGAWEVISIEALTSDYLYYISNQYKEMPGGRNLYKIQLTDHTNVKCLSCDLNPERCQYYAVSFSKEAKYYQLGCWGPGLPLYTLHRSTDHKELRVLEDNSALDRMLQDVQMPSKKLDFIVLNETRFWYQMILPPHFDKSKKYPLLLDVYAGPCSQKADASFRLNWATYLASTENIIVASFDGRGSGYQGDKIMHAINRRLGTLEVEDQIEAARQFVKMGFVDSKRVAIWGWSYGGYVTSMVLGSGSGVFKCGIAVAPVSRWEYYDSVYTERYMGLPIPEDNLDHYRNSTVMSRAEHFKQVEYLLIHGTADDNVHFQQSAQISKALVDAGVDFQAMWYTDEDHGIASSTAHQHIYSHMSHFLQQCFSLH

[6] = Cmax in rat at 2 mg/kg, po; format: ADME, organism-based; set-up: dose 2 mg/kg, route oral; details: in vivo
Xaa-Pro dipeptidase = molecular target: T2, Xaa-Pro dipeptidase (Homo sapiens, UniProt P12955); assay: Inhibition of prolidase
T2 sequence (P12955 whole entry): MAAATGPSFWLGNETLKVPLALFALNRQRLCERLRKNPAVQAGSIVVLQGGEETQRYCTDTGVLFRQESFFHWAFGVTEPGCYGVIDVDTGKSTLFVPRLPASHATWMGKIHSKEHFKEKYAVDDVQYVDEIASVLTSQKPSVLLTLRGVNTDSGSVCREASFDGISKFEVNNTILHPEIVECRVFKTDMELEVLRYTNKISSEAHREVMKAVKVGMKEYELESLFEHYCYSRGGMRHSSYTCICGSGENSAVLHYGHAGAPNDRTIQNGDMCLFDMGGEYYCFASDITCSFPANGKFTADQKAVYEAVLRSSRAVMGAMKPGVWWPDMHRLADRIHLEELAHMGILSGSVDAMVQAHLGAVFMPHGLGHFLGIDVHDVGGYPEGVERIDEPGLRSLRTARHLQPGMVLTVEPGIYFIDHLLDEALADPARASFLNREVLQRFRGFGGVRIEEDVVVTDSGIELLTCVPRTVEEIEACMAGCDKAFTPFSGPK

Dipeptidyl peptidase 2 = Dipeptidyl peptidase 2 (Homo sapiens, UniProt Q9UHL4); assay: Inhibition of QPP
[7] = Oral bioavailability in rat at 2 mg/kg; format: ADME, organism-based; details: in vivo
Dipeptidyl peptidase 8 = Dipeptidyl peptidase 8 (Homo sapiens, UniProt Q6V1X1); assay: Inhibition of DPP8
Dipeptidyl peptidase 8, sequence (Q6V1X1 whole entry): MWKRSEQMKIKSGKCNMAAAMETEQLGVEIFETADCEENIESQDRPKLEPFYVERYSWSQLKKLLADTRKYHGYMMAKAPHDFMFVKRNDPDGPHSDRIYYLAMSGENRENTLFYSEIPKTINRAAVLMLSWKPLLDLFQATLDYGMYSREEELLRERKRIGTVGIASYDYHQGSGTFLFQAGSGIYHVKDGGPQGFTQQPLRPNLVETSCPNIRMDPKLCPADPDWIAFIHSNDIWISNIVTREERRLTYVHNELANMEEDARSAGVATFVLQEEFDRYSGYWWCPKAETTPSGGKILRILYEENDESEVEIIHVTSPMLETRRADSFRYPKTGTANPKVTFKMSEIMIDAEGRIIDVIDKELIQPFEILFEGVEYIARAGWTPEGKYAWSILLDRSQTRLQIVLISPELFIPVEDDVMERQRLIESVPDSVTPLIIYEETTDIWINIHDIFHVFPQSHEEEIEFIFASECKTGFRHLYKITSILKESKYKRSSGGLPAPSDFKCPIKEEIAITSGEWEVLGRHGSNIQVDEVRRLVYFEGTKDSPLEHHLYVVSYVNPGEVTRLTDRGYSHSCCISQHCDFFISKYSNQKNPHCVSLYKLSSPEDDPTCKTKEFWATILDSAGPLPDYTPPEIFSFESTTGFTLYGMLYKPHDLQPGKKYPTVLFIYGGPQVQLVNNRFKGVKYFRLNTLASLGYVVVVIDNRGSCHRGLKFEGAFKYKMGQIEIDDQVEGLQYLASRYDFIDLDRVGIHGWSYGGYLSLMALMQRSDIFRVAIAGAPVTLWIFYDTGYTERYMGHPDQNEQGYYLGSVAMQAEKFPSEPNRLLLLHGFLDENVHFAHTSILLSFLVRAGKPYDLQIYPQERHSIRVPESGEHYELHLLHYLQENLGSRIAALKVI

[8] = Half life in dog at 1 mg/kg, iv and 2 mg/kg, po; format: ADME, organism-based, Canis lupus familiaris; details: in vivo
[9] = Plasma clearance in rat at 1 mg/kg, iv and 2 mg/kg, po; format: ADME, organism-based
Plasma = assay: Drug level in mouse plasma at 1 mg/kg; format: ADME, organism-based; set-up: dose 1 mg/kg; details: in vivo
Summary of the method: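 Lean mice, oral OGTT: single oral dose given 60 min before an oral dextrose challenge (5 g/kg). Plasma was sampled 20 min after dextrose for compound concentration, alongside plasma DPP-4 activity and active GLP-1. Values are mean ± SEM, n = 7 per group.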

[10] = Plasma clearance in dog at 1 mg/kg, iv and 2 mg/kg, po; format: ADME, organism-based, Canis lupus familiaris
[11] = Oral bioavailability in dog at 2 mg/kg; format: ADME, organism-based, Canis lupus familiaris; details: in vivo
Mus musculus [12] = assay: Reduction of dextrose induced blood glucose excursion in mouse at 0.1 mg/kg; format: functional; set-up: scale not given: the % may be the effect or the level left; summary of the method: as §1
[13] = Oral bioavailability in monkey at 2 mg/kg; format: ADME, organism-based, Macaca mulatta; details: rhesus monkey, in vivo
[14] = Cmax in monkey at 2 mg/kg, po; format: ADME, organism-based, Macaca mulatta; set-up: dose 2 mg/kg, route oral; details: rhesus monkey, in vivo
[15] = Plasma clearance in monkey at 1 mg/kg, iv and 2 mg/kg, po; format: ADME, organism-based, Macaca mulatta; details: rhesus monkey
[16] = Half life in monkey at 1 mg/kg, iv and 2 mg/kg, po; format: ADME, organism-based, Macaca mulatta; details: rhesus monkey, in vivo
[17] = Oral bioavailability in Zucker fa/fa rat; format: ADME, organism-based; details: in vivo
[18] = Oral bioavailability in mouse; format: ADME, organism-based; details: in vivo

Dipeptidyl peptidase 4 (Homo sapiens, UniProt P27487), sequence (P27487 whole entry): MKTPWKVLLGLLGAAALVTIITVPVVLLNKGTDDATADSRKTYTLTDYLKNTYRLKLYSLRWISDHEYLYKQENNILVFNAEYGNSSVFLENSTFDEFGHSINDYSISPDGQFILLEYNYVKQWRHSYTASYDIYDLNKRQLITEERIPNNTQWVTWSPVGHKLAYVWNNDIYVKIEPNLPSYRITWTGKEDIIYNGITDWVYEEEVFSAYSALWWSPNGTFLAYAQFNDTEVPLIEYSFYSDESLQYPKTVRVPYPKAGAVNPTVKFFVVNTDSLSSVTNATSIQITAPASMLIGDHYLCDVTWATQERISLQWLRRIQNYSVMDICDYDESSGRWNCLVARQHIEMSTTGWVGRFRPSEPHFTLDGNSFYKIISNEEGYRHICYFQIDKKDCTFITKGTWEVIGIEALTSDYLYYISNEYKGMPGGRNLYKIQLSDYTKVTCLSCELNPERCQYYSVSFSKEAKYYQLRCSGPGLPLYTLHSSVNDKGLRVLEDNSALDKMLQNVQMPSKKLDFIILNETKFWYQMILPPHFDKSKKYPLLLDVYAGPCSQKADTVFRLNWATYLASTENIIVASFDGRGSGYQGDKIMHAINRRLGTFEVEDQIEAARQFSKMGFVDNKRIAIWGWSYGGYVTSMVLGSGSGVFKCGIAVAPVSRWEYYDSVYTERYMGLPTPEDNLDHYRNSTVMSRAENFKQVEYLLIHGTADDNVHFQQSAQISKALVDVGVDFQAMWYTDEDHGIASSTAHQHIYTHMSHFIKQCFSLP
Xaa-Pro aminopeptidase 1, sequence (Q9NQW7 whole entry): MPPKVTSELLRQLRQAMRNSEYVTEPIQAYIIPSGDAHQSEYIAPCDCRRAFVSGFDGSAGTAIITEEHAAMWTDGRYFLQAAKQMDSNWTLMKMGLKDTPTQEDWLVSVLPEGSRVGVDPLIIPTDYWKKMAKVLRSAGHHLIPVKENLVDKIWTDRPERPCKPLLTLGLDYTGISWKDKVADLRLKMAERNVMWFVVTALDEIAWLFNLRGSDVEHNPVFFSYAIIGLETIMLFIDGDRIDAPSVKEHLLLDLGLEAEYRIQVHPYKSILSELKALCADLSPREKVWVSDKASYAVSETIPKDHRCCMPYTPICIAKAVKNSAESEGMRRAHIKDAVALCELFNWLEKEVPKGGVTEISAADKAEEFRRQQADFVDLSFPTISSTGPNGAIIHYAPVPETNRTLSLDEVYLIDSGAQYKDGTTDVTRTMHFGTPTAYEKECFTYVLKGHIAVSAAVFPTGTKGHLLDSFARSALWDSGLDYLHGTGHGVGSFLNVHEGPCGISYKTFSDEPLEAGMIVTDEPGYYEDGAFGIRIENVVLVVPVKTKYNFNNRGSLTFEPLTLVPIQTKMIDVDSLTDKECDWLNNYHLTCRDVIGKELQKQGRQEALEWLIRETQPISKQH

Row | Structure (SMILES) | half-life [1] | IC50 (Xaa-Pro aminopeptidase 1) | IC50 (Dipeptidyl peptidase 4 [2]) | IC50 (Prolyl endopeptidase FAP) | IC50 (Dipeptidyl peptidase 9) | Cmax [6] | IC50 (Xaa-Pro dipeptidase) | IC50 (Dipeptidyl peptidase 2) | bioavailability [7] | IC50 (Dipeptidyl peptidase 8) | clearance [9] | other results
1 | C[C@@H]1c2nnc(C(F)(F)F)n2CCN1C(=O)C[C@H](N)Cc1cc(F)c(F)cc1F.Cl | 2.4 h | > 10 µM | 0.0043 µM | > 10 µM | > 100 µM | 133 nM | > 10 µM | > 100 µM | 57% | 17 µM | 54 mL/min/kg | Cmax [3]: 756 nM; Activity (Mus musculus [4]): 55%; IC50 (Dipeptidyl peptidase 4 [5]): 0.011 µM; half-life [8]: 8.8 h; concentration (Plasma): 190 nM; clearance [10]: 7.8 mL/min/kg; bioavailability [11]: 91%; Activity (Mus musculus [12]): 34%; bioavailability [13]: 85%; Cmax [14]: 410 nM; clearance [15]: 29 mL/min/kg; half-life [16]: 6 h
2 | Cl.N[C@@H](CC(=O)N1CCn2c(nnc2C(F)(F)F)[C@H]1Cc1ccc(F)cc1)Cc1cc(F)c(F)cc1F (mixture of isomers) | 1.5 h | > 10 µM | 0.00018 µM | > 10 µM | 20 µM | 360 nM | > 10 µM | 33 µM | 76% | 0.332 µM | 29 mL/min/kg | bioavailability [17]: 100%; bioavailability [18]: 6%
